# Measured values taken from ChEMBL document CHEMBL1153433, “Design and synthesis of 2-amino-4-methylpyridine analogues as inhibitors for inducible nitric oxide synthase and in vivo evaluation of [18F]6-(2-fluoropropyl)-4-methyl-pyridin-2-amine as a potential PET tracer for inducible nitric oxide synthase” (J Med Chem, 2009).
# Assays:
# [1] = target: Nitric oxide synthase, inducible (Homo sapiens, UniProt P35228); assay: Inhibition of human recombinant iNOS using 1 mM […] and 2 uM L-arginine after 30 mins
# Procedure, shortened: (§1)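 Recombinant human NOS, scintillation proximity kit. Buffer: 50 mM Tris pH 7.4, 1.0 mM NADPH, 3.8 μM each of FMN, FAD and tetrahydrobiopterin, 2.0 mM DTT, 2.0 μM L-arginine. eNOS and nNOS buffer also had 20 μg/mL calmodulin and 1 mM CaCl2. Started with [3H]arginine, 30 min at room temperature, stopped with yttrium-silicate arginine-binding beads, counted after 2 h settling. IC50 mean ± SD, N ≥ 3.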
# Nitric oxide synthase 1 = Nitric oxide synthase 1 (Homo sapiens, UniProt P29475); assay: Inhibition of human recombinant nNOS using 1 mM […] and 2 uM L-arginine after 30 mins; procedure, shortened: as §1
# Nitric oxide synthase 3 = target: T1, Nitric oxide synthase 3 (Homo sapiens, UniProt P29474); assay: Inhibition of human recombinant eNOS using 1 mM […] and 2 uM L-arginine after 30 mins; procedure, shortened: as §1
# T1 sequence (P29474 whole entry): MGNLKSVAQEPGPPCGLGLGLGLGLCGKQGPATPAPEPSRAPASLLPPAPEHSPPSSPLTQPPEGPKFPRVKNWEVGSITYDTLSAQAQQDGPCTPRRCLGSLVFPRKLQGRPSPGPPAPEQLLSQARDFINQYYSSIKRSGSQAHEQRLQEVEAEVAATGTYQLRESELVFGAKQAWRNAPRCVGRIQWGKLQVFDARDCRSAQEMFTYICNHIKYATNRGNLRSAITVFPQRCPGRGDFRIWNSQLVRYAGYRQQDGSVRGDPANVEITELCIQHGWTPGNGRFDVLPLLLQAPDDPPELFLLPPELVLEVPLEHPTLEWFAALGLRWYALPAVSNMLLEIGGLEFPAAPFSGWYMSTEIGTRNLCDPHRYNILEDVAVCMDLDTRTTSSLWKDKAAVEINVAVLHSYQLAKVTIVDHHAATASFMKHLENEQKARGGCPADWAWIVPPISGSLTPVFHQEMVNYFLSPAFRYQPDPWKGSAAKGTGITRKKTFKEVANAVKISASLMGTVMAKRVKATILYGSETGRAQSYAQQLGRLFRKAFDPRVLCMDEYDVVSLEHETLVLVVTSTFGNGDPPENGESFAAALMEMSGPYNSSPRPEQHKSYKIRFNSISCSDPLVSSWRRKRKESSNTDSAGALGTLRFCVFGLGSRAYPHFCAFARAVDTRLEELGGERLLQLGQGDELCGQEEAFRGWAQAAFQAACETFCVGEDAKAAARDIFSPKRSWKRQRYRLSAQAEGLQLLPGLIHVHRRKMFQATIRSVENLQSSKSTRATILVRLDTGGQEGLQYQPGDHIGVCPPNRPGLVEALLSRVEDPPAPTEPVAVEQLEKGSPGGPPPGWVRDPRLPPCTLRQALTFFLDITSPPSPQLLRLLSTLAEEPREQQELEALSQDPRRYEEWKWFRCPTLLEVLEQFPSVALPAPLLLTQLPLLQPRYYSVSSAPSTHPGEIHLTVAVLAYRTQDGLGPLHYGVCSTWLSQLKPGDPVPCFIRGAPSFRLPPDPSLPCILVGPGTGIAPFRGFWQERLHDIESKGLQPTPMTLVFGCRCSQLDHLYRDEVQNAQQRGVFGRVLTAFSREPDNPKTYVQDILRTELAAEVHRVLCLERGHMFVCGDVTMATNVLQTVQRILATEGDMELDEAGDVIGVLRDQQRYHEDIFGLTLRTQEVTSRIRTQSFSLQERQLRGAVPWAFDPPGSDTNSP
# Chain of Nitric oxide synthase, inducible (P35228 whole entry): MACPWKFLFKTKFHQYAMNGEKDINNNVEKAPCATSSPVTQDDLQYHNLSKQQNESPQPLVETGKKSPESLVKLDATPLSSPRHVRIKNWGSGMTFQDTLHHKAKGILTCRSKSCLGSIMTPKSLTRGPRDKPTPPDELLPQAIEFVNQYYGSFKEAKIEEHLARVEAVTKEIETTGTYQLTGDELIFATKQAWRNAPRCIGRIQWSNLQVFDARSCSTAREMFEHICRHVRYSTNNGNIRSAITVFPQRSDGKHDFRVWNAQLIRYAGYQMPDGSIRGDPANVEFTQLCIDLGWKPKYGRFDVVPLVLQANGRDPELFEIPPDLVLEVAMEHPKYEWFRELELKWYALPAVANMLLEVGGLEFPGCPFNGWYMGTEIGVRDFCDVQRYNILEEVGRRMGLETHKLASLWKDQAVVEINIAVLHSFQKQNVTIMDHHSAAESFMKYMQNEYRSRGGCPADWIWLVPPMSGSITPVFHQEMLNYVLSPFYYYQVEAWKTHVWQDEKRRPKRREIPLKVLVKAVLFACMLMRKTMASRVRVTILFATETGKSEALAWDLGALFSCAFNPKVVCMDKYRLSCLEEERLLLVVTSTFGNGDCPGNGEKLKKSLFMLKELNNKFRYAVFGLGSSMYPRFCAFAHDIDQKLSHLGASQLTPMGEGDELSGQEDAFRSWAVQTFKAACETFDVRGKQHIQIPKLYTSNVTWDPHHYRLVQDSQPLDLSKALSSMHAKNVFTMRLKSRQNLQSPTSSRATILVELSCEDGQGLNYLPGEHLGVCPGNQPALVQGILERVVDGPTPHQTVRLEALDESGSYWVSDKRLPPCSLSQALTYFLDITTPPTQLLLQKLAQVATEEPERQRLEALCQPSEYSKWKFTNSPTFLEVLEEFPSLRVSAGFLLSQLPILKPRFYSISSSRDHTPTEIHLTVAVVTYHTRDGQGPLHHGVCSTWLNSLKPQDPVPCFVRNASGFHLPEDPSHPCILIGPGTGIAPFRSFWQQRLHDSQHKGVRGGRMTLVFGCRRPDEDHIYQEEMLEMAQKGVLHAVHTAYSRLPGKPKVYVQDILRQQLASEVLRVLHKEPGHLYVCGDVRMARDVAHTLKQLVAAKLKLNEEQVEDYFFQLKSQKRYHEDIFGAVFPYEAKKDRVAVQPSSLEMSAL
# Chain of Nitric oxide synthase 1 (P29475 whole entry): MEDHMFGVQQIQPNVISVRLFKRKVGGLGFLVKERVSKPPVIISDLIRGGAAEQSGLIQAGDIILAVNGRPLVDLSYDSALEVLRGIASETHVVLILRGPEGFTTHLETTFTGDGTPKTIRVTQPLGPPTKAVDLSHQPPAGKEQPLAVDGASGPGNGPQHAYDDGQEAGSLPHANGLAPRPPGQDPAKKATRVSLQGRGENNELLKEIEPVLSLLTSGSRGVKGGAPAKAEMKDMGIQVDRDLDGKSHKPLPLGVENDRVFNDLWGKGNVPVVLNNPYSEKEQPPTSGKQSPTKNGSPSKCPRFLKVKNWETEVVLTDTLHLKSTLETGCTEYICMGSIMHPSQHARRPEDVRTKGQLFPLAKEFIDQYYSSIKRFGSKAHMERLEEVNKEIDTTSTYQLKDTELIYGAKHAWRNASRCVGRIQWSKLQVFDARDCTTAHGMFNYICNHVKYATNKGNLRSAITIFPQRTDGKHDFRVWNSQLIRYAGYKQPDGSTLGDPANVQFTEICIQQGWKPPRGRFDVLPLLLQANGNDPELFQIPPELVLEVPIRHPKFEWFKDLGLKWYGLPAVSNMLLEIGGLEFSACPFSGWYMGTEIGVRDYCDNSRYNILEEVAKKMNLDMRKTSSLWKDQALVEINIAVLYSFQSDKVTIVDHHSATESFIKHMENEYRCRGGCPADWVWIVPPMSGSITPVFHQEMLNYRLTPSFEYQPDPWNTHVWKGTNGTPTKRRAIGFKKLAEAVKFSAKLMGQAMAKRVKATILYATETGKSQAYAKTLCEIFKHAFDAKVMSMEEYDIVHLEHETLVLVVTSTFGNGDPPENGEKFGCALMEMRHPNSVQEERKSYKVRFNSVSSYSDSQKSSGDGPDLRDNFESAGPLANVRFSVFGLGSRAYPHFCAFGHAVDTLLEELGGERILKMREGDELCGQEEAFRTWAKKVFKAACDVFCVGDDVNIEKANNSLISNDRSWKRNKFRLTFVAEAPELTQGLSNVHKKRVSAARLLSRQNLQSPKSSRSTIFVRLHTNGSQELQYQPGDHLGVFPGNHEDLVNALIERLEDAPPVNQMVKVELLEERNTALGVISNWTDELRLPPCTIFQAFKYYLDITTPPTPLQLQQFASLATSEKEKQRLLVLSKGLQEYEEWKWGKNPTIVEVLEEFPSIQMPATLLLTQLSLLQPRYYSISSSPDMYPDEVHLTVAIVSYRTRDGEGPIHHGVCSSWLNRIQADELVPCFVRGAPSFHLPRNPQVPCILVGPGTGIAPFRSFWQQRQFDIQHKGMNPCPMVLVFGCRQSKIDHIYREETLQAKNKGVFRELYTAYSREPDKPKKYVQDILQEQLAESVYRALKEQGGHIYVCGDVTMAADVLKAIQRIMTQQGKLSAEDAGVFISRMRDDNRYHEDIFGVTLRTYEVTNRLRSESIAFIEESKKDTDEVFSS
Structure (SMILES),IC50 [1] [nM],IC50 (Nitric oxide synthase 1) [nM],IC50 (Nitric oxide synthase 3) [nM]
Cc1cc(N)nc(CCCF)c1,57.6,514,1430
Cc1cc(N)nc(CC(C)CCF)c1 (stereo not drawn),731,–,–
CSCCC(C)Cc1cc(C)cc(N)n1 (stereo not drawn),> 5000,–,–
C/C=C/c1cc(C)cc(N)n1,282,–,–
Cc1cc(N)nc(CCCCF)c1,170,–,–

# The next lines start with results.
IC50 [1] [nM],Structure (SMILES),IC50 (Nitric oxide synthase 1) [nM],IC50 (Nitric oxide synthase 3) [nM]
220,Cc1cc(N)nc(CC(C)F)c1 (stereo not drawn),–,1500
> 5000,Cc1cc(N)nc(CC(C)OCCF)c1 (stereo not drawn),–,–
> 5000,COCCC(C)Cc1cc(C)cc(N)n1 (stereo not drawn),–,–
> 5000,COC(C)Cc1cc(C)cc(N)n1 (stereo not drawn),–,–
1780,Cc1cc(N)nc(CC(C)O)c1 (stereo not drawn),–,–
